Measurements of several laboratories.
Each line is one published result; the experiments were not run side by side.
Target: Serine/threonine-protein kinase TNNI3K (TNNI3K, Homo sapiens, UniProt Q59H18)
Residues used in one study (Q59H18 1-835): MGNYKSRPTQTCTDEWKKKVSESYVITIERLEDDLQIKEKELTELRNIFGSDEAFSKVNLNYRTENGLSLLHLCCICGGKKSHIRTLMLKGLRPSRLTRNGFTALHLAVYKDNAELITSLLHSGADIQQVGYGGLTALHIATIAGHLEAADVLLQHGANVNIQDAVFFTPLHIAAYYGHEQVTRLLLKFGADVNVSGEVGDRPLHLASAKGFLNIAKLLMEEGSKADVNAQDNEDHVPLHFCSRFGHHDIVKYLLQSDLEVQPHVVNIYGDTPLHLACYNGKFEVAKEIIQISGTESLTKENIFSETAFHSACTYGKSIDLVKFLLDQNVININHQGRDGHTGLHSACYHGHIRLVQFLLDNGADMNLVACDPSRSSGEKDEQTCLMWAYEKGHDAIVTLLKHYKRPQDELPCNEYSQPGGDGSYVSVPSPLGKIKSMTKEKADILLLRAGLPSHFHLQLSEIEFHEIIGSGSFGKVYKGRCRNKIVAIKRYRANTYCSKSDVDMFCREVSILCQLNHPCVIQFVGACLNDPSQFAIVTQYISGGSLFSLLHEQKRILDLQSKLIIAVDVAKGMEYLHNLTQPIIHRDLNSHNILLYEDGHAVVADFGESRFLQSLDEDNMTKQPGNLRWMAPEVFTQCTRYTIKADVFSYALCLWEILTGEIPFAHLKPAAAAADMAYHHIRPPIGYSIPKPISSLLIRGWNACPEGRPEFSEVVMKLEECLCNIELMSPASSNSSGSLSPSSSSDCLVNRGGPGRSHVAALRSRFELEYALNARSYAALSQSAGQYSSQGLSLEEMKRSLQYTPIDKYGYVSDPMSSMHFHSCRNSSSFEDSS

SMILES	test	conditions	remaining binding [%]
C=CC(=O)N1CCC(C(=O)NCC(=O)N2CCN(c3nc(-c4cnc(N)nc4C(F)F)nc(N4CCOCC4)n3)CC2)CC1	binding, competition with immobilised ligand	1 µM	100
COc1ccnn2ncc(-c3ccnc(N(C)C)n3)c12	binding	1 µM	93
Cc1noc([C@H]2C[C@@H](c3ccc(C(F)(F)F)cc3)CN(C(=O)N3CCS(=O)(=O)C3)C2)n1	cell-free assay, competition with immobilised ligand	1 µM	100
F[C@@H]1CCN(c2nccc(-c3cnn4ncccc34)n2)C1	binding	1 µM	100
CCN1CCN(Cc2ccc(C(=O)Nc3ccc(C)c(Oc4ccc5c(c4)CC(=O)N5)c3)cc2C(F)(F)F)CC1	binding, competition with immobilised ligand	1 µM	88
O=C(NCCCN1CCOCC1)c1ccc(Nc2ncc(Cl)c(-c3ccc(Cl)s3)n2)cc1	binding, competition with immobilised ligand	1 µM	78
C[C@H]1CCN(c2nccc(-c3cnn4ncccc34)n2)C1	binding	1 µM	100
O=C(NCC1CCOCC1)c1n[nH]cc1NC(=O)c1c(F)cccc1F	binding, competition with immobilised ligand	1 µM	100
CC1CCCN1c1nccc(-c2cnn3ncccc23)n1 (stereo not shown)	binding	1 µM	99
Cc1nc(C2CCN(C(=O)c3ccc(OC(F)(F)F)cc3N)CC2)c2ncc(N3CCN(C)CC3)cc2n1	cell-free assay, competition with immobilised ligand	1 µM	100
CN(C)c1nccc(-c2cnn3ncccc23)n1	binding	1 µM	100
Nc1ncc2c(n1)-c1c([nH]c3ccc(C#CC4CC4)cc13)CCCC2	binding, competition with immobilised ligand	1 µM	94
COc1ccc2cc(OCC3(C(=O)O)CN(C(=O)c4ccc(F)cc4)C3)ccc2c1	cell-free assay, competition with immobilised ligand	1 µM	100
COc1cnc(Nc2cccc(S(N)(=O)=O)c2)nc1N1CCN(c2ccccc2)CC1	binding, competition with immobilised ligand	1 µM	96
Cc1nc(N2CC[C@@H](O)C2)ncc1-c1cc(C(F)(F)F)cc2[nH]ncc12	cell-free assay, competition with immobilised ligand	1 µM	87
N[C@@H]1CCN(c2nccc(-c3cnn4ncccc34)n2)C1	binding	1 µM	94
CCCCN(CCCC)C(=O)CN1C[C@H](c2cc(OC)c3c(c2)OCO3)[C@@H](C(=O)O)[C@@H]1CC(C)(C)CCC	cell-free assay, competition with immobilised ligand	1 µM	100
C[C@@H](c1ccc(-n2cnc3c(N)ncnc32)cc1)N1CCc2nn(C)c(Cc3ccccc3)c2C1=O	binding, competition with immobilised ligand	0.1 µM	88
O=C(NCCCC1CCCCC1)c1ccc(CNC(=O)c2cnn(-c3ccccc3)c2C(F)(F)F)cc1	cell-free assay, competition with immobilised ligand	0.1 µM	79
O=C(c1ccc(Nc2nccc(-c3cc4ccccc4s3)n2)cc1)N1CCC(N2CCCC2)CC1	binding, competition with immobilised ligand	1 µM	71
CS(=O)(=O)N1CCCC(NC(=O)[C@H](CCC2CCCCC2)NC(=O)c2ccc(CNc3ncnc4c3nnn4-c3ccccc3)cc2)C1 (stereo partly shown)	cell-free assay, competition with immobilised ligand	0.1 µM	63
O=C(c1ccc(Nc2ncc(Cl)c(-c3cc4ccccc4s3)n2)cc1)N1CCC(N2CCCC2)CC1	binding, competition with immobilised ligand	1 µM	50
